Measurements: ChEMBL document CHEMBL1799968, “Dimethyl-diphenyl-propanamide derivatives as nonsteroidal dissociated glucocorticoid receptor agonists” (J Med Chem, 2010)
pEC50, pKi: −log10 of the molar value.

Legend:
Estrogen receptor = molecular target: T1, Estrogen receptor (Homo sapiens, UniProt P03372); assay: Binding affinity to ERalpha by fluorescence polarization assay
T1 sequence (P03372 whole entry): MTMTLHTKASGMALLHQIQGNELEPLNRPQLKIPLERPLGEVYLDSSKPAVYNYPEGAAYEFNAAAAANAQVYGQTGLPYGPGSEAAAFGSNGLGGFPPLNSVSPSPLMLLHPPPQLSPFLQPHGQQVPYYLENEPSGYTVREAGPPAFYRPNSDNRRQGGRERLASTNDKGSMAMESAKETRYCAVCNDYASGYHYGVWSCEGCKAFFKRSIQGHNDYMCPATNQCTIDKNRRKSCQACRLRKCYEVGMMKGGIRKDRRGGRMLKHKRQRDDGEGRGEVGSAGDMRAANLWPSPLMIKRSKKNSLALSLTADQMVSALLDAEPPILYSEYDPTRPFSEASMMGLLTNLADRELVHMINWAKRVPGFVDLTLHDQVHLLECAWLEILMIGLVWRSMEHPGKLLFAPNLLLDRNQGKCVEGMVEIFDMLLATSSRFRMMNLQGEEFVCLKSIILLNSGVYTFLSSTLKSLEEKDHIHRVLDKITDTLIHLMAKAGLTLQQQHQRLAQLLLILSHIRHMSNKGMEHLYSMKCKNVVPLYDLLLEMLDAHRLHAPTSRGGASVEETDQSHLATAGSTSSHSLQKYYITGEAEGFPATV
How it was run: (§1)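 Fluorescence polarization competition of test compound against a fluorescently labelled ligand for binding to full-length receptor or its ligand-binding domain.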

Progesterone receptor = molecular target: T2, Progesterone receptor (Homo sapiens, UniProt P06401); assay: Binding affinity to progesterone receptor by fluorescence polarization assay; how it was run: as §1
T2 sequence (P06401 whole entry): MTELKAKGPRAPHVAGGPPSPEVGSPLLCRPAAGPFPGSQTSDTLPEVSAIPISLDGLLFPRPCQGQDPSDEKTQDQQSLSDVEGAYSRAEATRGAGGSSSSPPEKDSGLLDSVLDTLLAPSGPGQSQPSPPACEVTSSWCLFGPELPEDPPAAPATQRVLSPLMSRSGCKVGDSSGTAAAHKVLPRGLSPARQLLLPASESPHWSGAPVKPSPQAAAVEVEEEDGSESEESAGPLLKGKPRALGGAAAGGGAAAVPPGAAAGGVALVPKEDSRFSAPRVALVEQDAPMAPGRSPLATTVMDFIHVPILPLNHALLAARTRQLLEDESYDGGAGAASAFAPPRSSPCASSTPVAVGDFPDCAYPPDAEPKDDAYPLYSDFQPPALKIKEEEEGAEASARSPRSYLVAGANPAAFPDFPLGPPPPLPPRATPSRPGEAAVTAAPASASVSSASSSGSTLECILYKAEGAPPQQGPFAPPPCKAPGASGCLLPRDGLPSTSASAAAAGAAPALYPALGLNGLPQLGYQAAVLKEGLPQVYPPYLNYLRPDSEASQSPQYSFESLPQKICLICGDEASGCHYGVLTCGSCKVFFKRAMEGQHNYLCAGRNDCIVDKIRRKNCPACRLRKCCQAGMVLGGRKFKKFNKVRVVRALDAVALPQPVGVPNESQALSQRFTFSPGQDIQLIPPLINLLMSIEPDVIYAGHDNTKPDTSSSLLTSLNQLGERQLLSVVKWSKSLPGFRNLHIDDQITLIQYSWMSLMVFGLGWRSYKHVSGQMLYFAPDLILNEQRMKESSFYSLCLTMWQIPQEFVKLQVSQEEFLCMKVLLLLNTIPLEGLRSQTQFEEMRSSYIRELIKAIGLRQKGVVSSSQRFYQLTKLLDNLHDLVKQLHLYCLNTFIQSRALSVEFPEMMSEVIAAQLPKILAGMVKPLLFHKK

Androgen receptor = molecular target: T3, Androgen receptor (Homo sapiens, UniProt P10275); assay: Binding affinity to androgen receptor by fluorescence polarization assay; how it was run: as §1
T3 sequence (P10275 whole entry): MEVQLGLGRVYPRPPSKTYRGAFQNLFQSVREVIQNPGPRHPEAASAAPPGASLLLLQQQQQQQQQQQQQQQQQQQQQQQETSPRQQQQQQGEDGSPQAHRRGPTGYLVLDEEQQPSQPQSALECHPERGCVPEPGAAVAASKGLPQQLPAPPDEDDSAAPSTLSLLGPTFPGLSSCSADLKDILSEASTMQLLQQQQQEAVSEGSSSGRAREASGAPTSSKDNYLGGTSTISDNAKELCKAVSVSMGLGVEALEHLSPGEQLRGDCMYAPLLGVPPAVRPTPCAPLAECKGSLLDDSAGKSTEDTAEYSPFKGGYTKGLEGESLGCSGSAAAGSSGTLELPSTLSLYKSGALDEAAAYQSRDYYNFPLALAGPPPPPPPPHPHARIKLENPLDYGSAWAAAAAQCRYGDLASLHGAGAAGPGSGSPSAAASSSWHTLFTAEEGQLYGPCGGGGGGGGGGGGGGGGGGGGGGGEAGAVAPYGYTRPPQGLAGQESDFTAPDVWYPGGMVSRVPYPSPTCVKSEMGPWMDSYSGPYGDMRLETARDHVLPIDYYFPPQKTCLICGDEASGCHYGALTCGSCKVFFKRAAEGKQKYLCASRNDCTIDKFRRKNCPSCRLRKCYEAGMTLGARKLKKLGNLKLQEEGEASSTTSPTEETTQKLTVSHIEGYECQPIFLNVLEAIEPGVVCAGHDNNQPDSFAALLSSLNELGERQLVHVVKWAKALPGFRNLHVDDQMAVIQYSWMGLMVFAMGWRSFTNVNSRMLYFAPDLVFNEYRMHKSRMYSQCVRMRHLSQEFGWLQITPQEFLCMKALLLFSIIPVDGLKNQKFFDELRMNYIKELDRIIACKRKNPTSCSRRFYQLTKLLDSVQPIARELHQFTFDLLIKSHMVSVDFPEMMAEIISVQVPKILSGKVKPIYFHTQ

[1] = molecular target: T4, Mineralocorticoid receptor (Homo sapiens, UniProt P08235); assay: Agonist activity at mineralocorticoid receptor in human A549 cells; type: functional, cell-based
T4 sequence (P08235 whole entry): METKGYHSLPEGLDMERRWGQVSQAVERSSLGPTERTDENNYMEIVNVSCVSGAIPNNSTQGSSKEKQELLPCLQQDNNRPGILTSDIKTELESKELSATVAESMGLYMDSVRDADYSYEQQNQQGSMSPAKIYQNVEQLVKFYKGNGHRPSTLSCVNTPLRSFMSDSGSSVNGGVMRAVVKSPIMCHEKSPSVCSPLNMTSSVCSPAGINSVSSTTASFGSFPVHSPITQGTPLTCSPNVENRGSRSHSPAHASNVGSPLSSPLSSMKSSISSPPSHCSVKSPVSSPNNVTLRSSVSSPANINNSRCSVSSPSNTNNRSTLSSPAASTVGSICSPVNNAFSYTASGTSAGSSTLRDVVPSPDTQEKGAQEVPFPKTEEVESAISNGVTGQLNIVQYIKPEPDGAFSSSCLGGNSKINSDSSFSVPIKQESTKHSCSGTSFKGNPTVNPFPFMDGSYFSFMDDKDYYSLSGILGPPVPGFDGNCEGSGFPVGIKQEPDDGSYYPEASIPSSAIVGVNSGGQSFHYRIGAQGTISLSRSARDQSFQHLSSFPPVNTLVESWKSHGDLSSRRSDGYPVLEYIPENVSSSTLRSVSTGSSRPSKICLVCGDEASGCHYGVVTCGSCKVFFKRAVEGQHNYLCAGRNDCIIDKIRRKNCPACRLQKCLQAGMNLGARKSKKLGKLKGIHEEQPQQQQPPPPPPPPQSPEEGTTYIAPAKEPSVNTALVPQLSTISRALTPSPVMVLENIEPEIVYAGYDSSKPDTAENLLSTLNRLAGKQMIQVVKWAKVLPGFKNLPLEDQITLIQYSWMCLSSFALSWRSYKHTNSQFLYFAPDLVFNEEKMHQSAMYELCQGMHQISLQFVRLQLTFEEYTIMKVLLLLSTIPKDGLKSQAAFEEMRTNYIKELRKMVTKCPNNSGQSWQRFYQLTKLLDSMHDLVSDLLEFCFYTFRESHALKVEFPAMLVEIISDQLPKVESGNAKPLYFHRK

Rattus norvegicus [2] = assay: Antiinflammatory activity against carrageenan-induced paw edema Sprague-Dawley rat model assessed as inhibition of hind paw swelling at 30 mg/kg, po measured after 5 hrs post carrageenan challenge; type: functional
How it was run: (§2)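 Male SD rats, fasted overnight plus up to 6 h more. Baseline hind paw volume taken by water plethysmometer. A single oral dose was given in a biologically acceptable medium. 2 h later, under anaesthesia, 1% carrageenan in PBS was injected subcutaneously into both hind paws. Volume was read 3 h post challenge, and swelling was taken as post-challenge minus baseline.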

Rattus norvegicus [3] = assay: Antiinflammatory activity in po dosed carrageenan-induced paw edema Sprague-Dawley rat model assessed as inhibition of hind paw swelling after 5 hrs post carrageenan challenge; type: functional; how it was run: as §2
Rattus norvegicus [4] = assay: Toxicity in Sprague-Dawley rat assessed as induction of TAT activity in liver homogenates at 30 mg/kg, po after 6 hrs; type: organism-based; design: dose 30 mg/kg, route oral; conditions: in vivo
How it was run: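 Male SD rats, fasted, single oral dose. Liver was biopsied 6 h postdose, snap frozen, homogenised in 150 mM KCl and centrifuged. Protein-normalised supernatants were assayed for TAT activity, read as OD at 340 nm. Values are given as % of TAT activity in prednisolone-treated (30 mg/kg) rats.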

Rattus norvegicus [5] = assay: Toxicity in Sprague-Dawley rat assessed as increase in serum glucose level at 30 mg/kg, po after 6 hrs; type: organism-based; design: dose 30 mg/kg, route oral; conditions: in vivo
How it was run: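 Male SD rats, fasted overnight plus up to 6 h, were given a single oral dose in a biologically acceptable medium. At 6 h they were euthanised with CO2, and blood was taken by intracardiac puncture. Serum glucose was measured by the hexokinase method on an automated chemistry analyzer.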

| Structure (SMILES) | pKi (Estrogen receptor) | pKi (Progesterone receptor) | pKi (Androgen receptor) | pEC50 [1] | inhibition (INH) (Rattus norvegicus [2]; 30 mg/kg) | inhibition in vivo at 30 mg/kg (Rattus norvegicus [2]; Rattus norvegicus, Sprague-Dawley, po, 5 h) | ED50 (Rattus norvegicus [3]) | Activity (Rattus norvegicus [4]) | Activity (Rattus norvegicus [5]) |
| --- | --- | --- | --- | --- | --- | --- | --- | --- | --- |
| CC(C)(C(=O)Nc1nncs1)[C@@H](c1ccccc1)c1ccc(O)c(F)c1 | < 4.30 | 7.26 | 6.00 | < 5.30 |  |  |  |  |  |
| C[C@]12C=CC(=O)C=C1CC[C@@H]1[C@@H]2[C@@H](O)C[C@@]2(C)[C@H]1CC[C@]2(O)C(=O)CO [PREDNISOLONE] | < 5.30 |  |  | 8.70 | 42% | 57% | 19 mg/kg | Toxic | Toxic |
